The values below come from ChEMBL document CHEMBL2401719, “The development of a new class of inhibitors for betaine-homocysteine S-methyltransferase” (Eur J Med Chem, 2013).

Assay [1] addresses T1, Betaine--homocysteine S-methyltransferase 1 (Homo sapiens) (UniProt Q93088).
T1 sequence (whole entry): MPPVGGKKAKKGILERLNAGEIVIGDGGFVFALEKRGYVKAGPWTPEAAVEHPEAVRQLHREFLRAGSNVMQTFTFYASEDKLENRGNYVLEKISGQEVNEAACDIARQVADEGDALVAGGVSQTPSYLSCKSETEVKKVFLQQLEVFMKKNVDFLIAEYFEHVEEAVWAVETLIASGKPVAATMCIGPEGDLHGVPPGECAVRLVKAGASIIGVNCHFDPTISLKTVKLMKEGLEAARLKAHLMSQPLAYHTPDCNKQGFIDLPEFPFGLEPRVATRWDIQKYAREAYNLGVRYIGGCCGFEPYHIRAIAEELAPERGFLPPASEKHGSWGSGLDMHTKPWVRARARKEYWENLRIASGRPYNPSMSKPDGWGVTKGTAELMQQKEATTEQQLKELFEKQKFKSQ
In words: Inhibition of human recombinant BHMT using N-methyl-[14C]-betaine/D,L-homocysteine as substrate at 20 uM after 30 mins by scintiillation counting analysis. In short, it runs like this: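 Human recombinant BHMT assayed in pH 7.5 buffer with 0.25 mM betaine and 0.1 mM D,L-homocysteine, compound at a single fixed concentration. Percent inhibition is the average of triplicates, with data reproducible within ±15%.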

The target in assay [2] is T2, Betaine--homocysteine S-methyltransferase 1 (Homo sapiens, UniProt Q93088).
T2 sequence (Q93088 whole entry): T1 sequence (whole entry)
In words: Inhibition of human recombinant BHMT using N-methyl-[14C]-betaine/D,L-homocysteine as substrate after 30 mins by scintiillation counting analysis. In short, it runs like this:
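Human recombinant BHMT assayed in pH 7.5 buffer with 2 mM betaine and 1 mM D,L-homocysteine. Each IC50 data point was run in duplicate.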

By inhibition is commonly meant the share of the control response that was lost under treatment. As for `O=C(O)CCCCS[C@@H]1CN[C@H](C(=O)O)C1`, the inhibition in assay [1] was determined as 24%.

Take `O=C(O)CCCCS[C@H]1CN[C@H](C(=O)O)C1`: the inhibition in assay [1] is 0%.

One may read the IC50 as the concentration needed to halve the response being measured. Take `NC(CCSCCCCC(=O)O)P(=O)(O)O` (racemic): in assay [1], the inhibition was 58%. The IC50 in assay [2] worked out at 219 µM.

On to `NC(CCSCCCCC(=O)O)[PH](=O)O` (racemic), for which the inhibition in assay [1] stood at 95%. The IC50 in assay [2] is 5 µM.

Take `CC(C)(CCSCCC(N)[PH](=O)O)CC(=O)O` (racemic): the inhibition in assay [1] was determined as 99%. Besides, in assay [2], the IC50 is 1.1 µM. Regarding `CNC(=O)C(N)CCSCCCCC(=O)O` (racemic), the inhibition in assay [1] came to 8%. On the same count and under the same terms, to `CS(=O)(=O)NC(=O)C(N)CCSCCCCC(=O)O` (racemic) belongs 67%. Regarding `N#CC(N)CCSCCCCC(=O)O` (racemic), the inhibition in assay [1] was found to be 9%. Still for that read-out and setting: under `NC(=O)C(N)CCSCCCCC(=O)O` (racemic) stands 17%; under `NC(CCSCCCCC(=O)O)C(=O)N1CCCCC1` (racemic), 9%; under `NC(CCSCCCCC(=O)O)c1nc(=O)o[nH]1` (racemic), 15%.

As to `NC(CCSCCCCC(=O)O)c1nnn[nH]1` (racemic), the inhibition in assay [1] was found to be 0%. Still for that read-out and setting: to `NNC(=O)C(N)CCSCCCCC(=O)O` (racemic) belongs 28%.
